# Experimental data published in ChEMBL document CHEMBL1129426, “5-Lipoxygenase inhibitors: synthesis and structure-activity relationships of a series of 1-aryl-2H,4H-tetrahydro-1,2,4-triazin-3-ones” (J Med Chem, 1996).
# Where “and” joins values, the source holds several entries; their conditions need not be identical. Equal values may be shown once. Calls of active or inactive are those of the source. The rule behind the calls is not given here.
# Experiments:
# [1] = molecular target: T1, Polyunsaturated fatty acid 5-lipoxygenase (Rattus norvegicus, UniProt P12527); assay: Inhibition of 5-lipoxygenase catalysis in rat basophilic leukemia (RBL) cells by measuring 5-HETE product formation; assay type: cell-based, RBL-1
# T1 sequence (P12527 whole entry): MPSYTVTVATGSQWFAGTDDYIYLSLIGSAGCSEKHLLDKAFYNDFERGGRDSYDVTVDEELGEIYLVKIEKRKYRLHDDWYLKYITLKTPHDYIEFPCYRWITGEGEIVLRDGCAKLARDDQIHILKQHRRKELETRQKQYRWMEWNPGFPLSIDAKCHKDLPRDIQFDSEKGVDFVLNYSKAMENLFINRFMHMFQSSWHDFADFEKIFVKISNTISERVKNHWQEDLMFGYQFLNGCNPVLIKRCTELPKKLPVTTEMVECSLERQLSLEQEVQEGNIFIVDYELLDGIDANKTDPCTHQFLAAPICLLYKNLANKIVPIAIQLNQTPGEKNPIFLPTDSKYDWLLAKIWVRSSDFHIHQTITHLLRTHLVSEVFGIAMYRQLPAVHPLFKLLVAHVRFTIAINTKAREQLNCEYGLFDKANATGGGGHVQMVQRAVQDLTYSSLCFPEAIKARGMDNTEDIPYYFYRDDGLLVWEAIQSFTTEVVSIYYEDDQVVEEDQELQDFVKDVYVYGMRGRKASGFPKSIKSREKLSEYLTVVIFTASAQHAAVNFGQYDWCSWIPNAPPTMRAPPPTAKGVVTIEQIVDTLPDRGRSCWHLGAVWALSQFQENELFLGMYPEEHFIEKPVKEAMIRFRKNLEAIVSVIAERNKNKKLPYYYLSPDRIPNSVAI
# How it was run: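 Crude 20000g supernatant from sonicated rat basophilic leukemia cells used as 5-LO source; 5-HETE product formation measured.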
# [2] = Plasma Cmax in rat (PO dose); assay type: ADME, organism-based; set-up: route oral
# How it was run: (§1)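 Rats dosed by oral gavage at 200 µmol/kg. Tail-vein blood drawn at about 1 h intervals; plasma analysed by HPLC. Mean of data from two animals.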
# [3] = Plasma Tmax in rat (PO dose); assay type: ADME, organism-based; how it was run: as §1
# Rattus norvegicus [4] = assay: In vivo inhibition of rat anaphylaxis leukotriene formation from peritoneal fluids, 1 hr after an oral dose of 200 uM/Kg; Not significant; assay type: functional, organism-based
# How it was run: (§2)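 Rats given 200 µmol/kg orally 1 h before antibody-antigen challenge inducing peritoneal leukotriene biosynthesis; LTE4 in peritoneal fluid measured. Mean of eight rats; percent inhibition versus control group mean; significance by one-way ANOVA with Tukey's multiple comparison.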
# [5] = molecular target: T2, Polyunsaturated fatty acid 5-lipoxygenase (Homo sapiens, UniProt P09917); assay: In vitro 5-lipoxygenase inhibitory activity against calcium ionophore (A23187) induced LTB4 formation in human whole blood.
# T2 sequence (P09917 whole entry): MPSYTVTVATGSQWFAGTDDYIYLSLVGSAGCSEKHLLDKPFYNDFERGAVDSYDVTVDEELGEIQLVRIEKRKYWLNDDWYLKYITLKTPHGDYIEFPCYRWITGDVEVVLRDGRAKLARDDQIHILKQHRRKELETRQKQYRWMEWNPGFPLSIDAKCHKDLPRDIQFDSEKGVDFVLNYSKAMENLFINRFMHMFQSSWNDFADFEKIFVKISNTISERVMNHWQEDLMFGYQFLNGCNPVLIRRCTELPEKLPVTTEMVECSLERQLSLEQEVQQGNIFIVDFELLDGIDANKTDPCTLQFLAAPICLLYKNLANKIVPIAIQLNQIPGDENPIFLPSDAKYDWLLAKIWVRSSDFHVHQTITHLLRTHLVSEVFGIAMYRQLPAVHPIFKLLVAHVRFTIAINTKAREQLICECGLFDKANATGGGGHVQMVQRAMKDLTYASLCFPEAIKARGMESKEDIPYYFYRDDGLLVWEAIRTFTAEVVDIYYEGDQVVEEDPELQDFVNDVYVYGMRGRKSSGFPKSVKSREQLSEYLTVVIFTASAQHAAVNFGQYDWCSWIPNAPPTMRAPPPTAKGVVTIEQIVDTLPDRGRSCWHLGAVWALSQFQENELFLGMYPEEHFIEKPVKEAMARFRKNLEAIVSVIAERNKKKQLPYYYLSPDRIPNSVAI
# Cyclooxygenase [6] = molecular target: T3, Cyclooxygenase (Rattus norvegicus, UniProt P35355+Q63921); assay: In vitro cyclooxygenase inhibitory activity against calcium ionophore (A23187) induced thromboxane formation in rat polymorphonuclear leukocytes; assay type: functional, cell-based
# T3 sequence (P35355 whole entry): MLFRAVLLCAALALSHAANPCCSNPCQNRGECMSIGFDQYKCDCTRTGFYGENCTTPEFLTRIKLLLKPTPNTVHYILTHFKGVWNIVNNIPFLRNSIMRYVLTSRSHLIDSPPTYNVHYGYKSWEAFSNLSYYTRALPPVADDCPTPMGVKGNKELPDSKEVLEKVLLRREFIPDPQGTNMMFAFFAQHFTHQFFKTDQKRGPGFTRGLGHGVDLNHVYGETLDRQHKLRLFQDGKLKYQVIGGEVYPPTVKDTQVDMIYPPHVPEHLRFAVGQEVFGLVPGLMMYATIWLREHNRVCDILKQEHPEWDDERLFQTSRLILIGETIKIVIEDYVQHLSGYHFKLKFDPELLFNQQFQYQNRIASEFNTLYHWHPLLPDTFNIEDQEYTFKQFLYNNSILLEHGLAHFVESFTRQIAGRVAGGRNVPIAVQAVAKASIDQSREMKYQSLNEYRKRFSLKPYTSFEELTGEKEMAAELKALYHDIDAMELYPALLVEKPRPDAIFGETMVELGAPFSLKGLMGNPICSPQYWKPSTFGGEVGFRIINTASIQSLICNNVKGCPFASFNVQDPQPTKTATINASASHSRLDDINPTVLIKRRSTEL
# T3 sequence (Q63921 whole entry): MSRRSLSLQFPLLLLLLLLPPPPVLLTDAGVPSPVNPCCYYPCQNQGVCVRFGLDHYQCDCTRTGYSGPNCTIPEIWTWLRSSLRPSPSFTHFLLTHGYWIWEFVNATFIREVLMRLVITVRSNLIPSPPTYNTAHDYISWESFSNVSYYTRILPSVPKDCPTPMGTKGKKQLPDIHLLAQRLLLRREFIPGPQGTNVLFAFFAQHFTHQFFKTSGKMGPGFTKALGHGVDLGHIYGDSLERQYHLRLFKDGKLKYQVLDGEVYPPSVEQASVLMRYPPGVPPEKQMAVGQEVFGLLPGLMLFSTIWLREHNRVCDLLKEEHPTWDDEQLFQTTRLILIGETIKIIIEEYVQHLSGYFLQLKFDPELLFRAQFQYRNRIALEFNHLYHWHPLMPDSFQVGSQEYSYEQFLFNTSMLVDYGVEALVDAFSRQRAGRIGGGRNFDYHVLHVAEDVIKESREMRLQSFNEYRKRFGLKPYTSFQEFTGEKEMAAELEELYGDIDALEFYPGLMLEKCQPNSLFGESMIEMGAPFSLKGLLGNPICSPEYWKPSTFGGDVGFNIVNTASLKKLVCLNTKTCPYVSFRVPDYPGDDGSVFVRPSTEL
# How it was run: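 Rat polymorphonuclear leukocytes, intact cells, stimulated with calcium ionophore A23187. Thromboxane quantified by enzyme immunoassay. Duplicate assays.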
# Cyclooxygenase [7] = molecular target: T4, Cyclooxygenase (Homo sapiens, UniProt P35354+P23219); assay: In vitro cyclooxygenase inhibitory activity against calcium ionophore (A23187) induced thromboxane formation in human whole blood; assay type: functional, tissue-based
# How it was run: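 Human whole blood stimulated with calcium ionophore A23187. Thromboxane measured by enzyme immunoassay. Assays in duplicate.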
# [8] = molecular target: Prostaglandin G/H synthase 1 (Ovis aries) (UniProt P05979); assay: Compound was tested in vitro for inhibition of Prostaglandin G/H synthase sheep seminal vesicle
# Rattus norvegicus [9] = assay: In vivo inhibition of rat anaphylaxis leukotriene formation from peritoneal fluids, 1 hr after an oral dose of 200 uM/Kg; assay type: functional; how it was run: as §2
# [10] = molecular target: T2, Polyunsaturated fatty acid 5-lipoxygenase; assay: In vitro 5-lipoxygenase inhibitory activity against calcium ionophore (A23187) induced LTB4 formation in human whole blood; assay type: functional, tissue-based
# [11] = molecular target: T1, Polyunsaturated fatty acid 5-lipoxygenase; assay: In vitro 5-lipoxygenase inhibitory activity against calcium ionophore (A23187) induced LTB4 formation in rat polymorphonuclear leukocytes; assay type: functional, cell-based
# [12] = Cmax in cynomolgus monkey (PO dose); assay type: ADME, organism-based, Macaca fascicularis; set-up: route oral; conditions: in vivo
# How it was run: (§3)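 Cynomolgus monkeys (n=2) dosed orally, 113 or 112 µmol/kg, as suspension in 0.2% HPMC. Plasma from serial blood samples deproteinized with 2 volumes methanol, run on C18 reversed-phase HPLC (55% acetonitrile, 10 mM acetohydroxamic acid, 8 mM triethylamine acetate, pH 6.5), UV 260 nm against external calibration curve. Mean of two animals.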
# [13] = Cmax in rat (PO dose); assay type: ADME, organism-based; set-up: route oral; conditions: in vivo; how it was run: as §1
# [14] = T1/2 in dog (PO dose); assay type: ADME, organism-based; conditions: in vivo
# How it was run: (§4)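 Dogs (n=2) given 113 or 112 µmol/kg orally. Blood sampled at various times; plasma deproteinized with methanol and quantified by reversed-phase C18 HPLC with UV detection at 260 nm, external calibration. Values are means of two animals.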
# [15] = T1/2 in cynomolgus monkey (PO dose); assay type: ADME, organism-based, Macaca fascicularis; conditions: in vivo; how it was run: as §3
# [16] = Tmax in dog (PO dose); assay type: ADME, organism-based, Canis lupus familiaris; conditions: in vivo; how it was run: as §4
# [17] = Tmax in cynomolgus monkey (PO dose); assay type: ADME, organism-based, Macaca fascicularis; conditions: in vivo; how it was run: as §3
# [18] = Tmax in rat (PO dose); assay type: ADME, organism-based; conditions: in vivo; how it was run: as §1
# Cyclooxygenase [19] = molecular target: T4, Cyclooxygenase; assay: In vitro cyclooxygenase inhibitory activity at 100 uM against calcium ionophore (A23187) induced thromboxane formation in human whole blood; assay type: functional, tissue-based
# How it was run: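 Human whole blood challenged with calcium ionophore A23187; thromboxane measured by enzyme immunoassay as COX readout. Duplicate assays; percent inhibition at highest tested concentration.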
# [20] = molecular target: Cyclooxygenase (Rattus norvegicus) (UniProt P35355+Q63921); assay: In vitro cyclooxygenase inhibitory activity at 100 uM against calcium ionophore (A23187) induced thromboxane formation in rat polymorphonuclear leukocytes; assay type: functional, cell-based
# How it was run: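 Rat polymorphonuclear leukocytes stimulated with calcium ionophore A23187; thromboxane determined by enzyme immunoassay. Duplicate assays; percent inhibition reported at highest concentration tested.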
# Cmax in dog (PO dose) = conditions: in vivo
# [21] = molecular target: Prostaglandin G/H synthase 1 (Ovis aries) (UniProt P05979); assay: Compound at 100 uM was tested in vitro for inhibition of Prostaglandin G/H synthase sheep seminal vesicle
# Prostaglandin G/H synthase 1 (Ovis aries), sequence (P05979 whole entry, looked up): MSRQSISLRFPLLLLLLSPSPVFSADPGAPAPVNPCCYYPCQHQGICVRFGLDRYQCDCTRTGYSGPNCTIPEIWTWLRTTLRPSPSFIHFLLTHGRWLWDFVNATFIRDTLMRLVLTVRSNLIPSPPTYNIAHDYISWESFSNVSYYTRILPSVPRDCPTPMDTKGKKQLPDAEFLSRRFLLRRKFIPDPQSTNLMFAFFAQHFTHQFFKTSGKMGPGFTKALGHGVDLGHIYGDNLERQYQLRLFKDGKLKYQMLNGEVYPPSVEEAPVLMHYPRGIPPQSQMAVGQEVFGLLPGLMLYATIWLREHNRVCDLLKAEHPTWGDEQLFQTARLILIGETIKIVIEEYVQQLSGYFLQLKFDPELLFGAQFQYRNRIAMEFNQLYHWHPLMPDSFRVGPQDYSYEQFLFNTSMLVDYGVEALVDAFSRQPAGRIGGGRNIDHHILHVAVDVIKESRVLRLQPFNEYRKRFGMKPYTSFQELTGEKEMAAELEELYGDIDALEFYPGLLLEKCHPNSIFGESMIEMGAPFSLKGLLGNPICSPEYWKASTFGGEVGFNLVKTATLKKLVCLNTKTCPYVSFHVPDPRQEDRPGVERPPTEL
SMILES,IC50 [1],Cmax [2],Tmax [3],ED50 (Rattus norvegicus [4]),IC50 [5],ED50 (Rattus norvegicus [9]),other results
CC1CN(c2cccc(-c3ccco3)c2)NC(=O)N1 (stereo unspecified),4.8 µM,7 µM,1 h,inactive,8.4 µM,,
O=C1CCN(c2ccccc2)N1 [PHENIDONE],,,,,,,IC50 (Cyclooxygenase [6]): 13 µM; IC50 (Cyclooxygenase [7]): 12 µM; IC50 [8]: 94 µM
O=C1NCCN(c2cccc(Cl)c2)N1,5.3 µM,59 µM,2 h,,2.1 µM,18 mg/kg,
O=C1NCCN(c2ccccc2)N1,,,1 h,,5.8 µM and 9.2 µM,7 mg/kg,IC50 [10]: 5.8 µM; IC50 [11]: 4.6 µM; Cmax [12]: 74 µM; Cmax [13]: 130 µM; half-life [14]: 0.8 h; half-life [15]: 1 h; Tmax [16]: 0.3 h; Tmax [17]: 2 h; Tmax [18]: 1 h; inhibition (Cyclooxygenase [19]): 0%; inhibition [20]: 28%; Cmax (Cmax in dog (PO dose)): 132 µM; inhibition [21]: 4%
O=C1NC(Oc2ccccc2)CN(c2ccccc2)N1 (stereo unspecified),,,,inactive,2.6 µM,,
Cc1ccccc1N1CCNC(=O)N1,386 µM,78 µM,2.1 h,inactive,,,
CC1(C)CN(c2ccccc2)NC(=O)N1,6.8 µM,20 µM,2.2 h,inactive,,,
CC(C)C1CN(c2ccccc2)NC(=O)N1 (stereo unspecified),6.8 µM,48 µM,2 h,,20 µM,59 mg/kg,
CC1CN(c2cccc(Cl)n2)NC(=O)N1 (stereo unspecified),3.5 µM,48 µM,2 h,inactive,1.6 µM,,
O=C1NCCN(c2cccc(Cl)n2)N1,5.6 µM,122 µM,2 h,,4.8 µM,16 mg/kg,
Cc1cccc(N2CCNC(=O)N2)n1,5.5 µM,99 µM,1 h,,7.9 µM,17 mg/kg,
O=C1NC(Oc2ccc(F)cc2)CN(c2ccccc2)N1 (stereo unspecified),,,,inactive,2.6 µM,,
O=C1NCCN(c2cccc(Br)n2)N1,3.5 µM,79 µM,1 h,,4.6 µM,41 mg/kg,
